The text below walks through data of ChEMBL document CHEMBL4017549, “Structural Basis of Inhibition of ERα-Coactivator Interaction by High-Affinity N-Terminus Isoaspartic Acid Tethered Helical Peptides” (J Med Chem, 2017).

Activity calls are given as the source filed them. The calls are words filed in the database; no cut-off is given here. Bridge positions count the residues as written; N and C are the ends. Square brackets hold non-standard residues; d marks the D form. Side chains are listed from the residue outwards. Peptide text beside a SMILES is read from it. * marks the point of attachment. ξ: configuration not given here. FITC = O=C1OC2(c3ccc(O)cc3Oc3cc(O)ccc32)c2ccc(NC(=S)*)cc21; ξtBuAla = CC(C)(C)CC(N)C(=O)O; ξD = NC(CC(=O)O)C(=O)O; ξDap = NCC(N)C(=O)O; βAla = NCCC(=O)O

For one data set, the system named is MCF7. The experiment in a line: Cytotoxicity against human MCF7 cells assessed as cell viability at 20 uM after 24 hrs by MTT assay. Type of data set: functional. The conditions noted are these: MCF7, 24 h, read-out: Activity. Background: Tetrazolium assays rely on reduction of a dye to a coloured formazan, in cell work by metabolically active cells.
Data set [1] has as its target T1, Estrogen receptor (Homo sapiens) (UniProt P03372).
T1 sequence (whole entry): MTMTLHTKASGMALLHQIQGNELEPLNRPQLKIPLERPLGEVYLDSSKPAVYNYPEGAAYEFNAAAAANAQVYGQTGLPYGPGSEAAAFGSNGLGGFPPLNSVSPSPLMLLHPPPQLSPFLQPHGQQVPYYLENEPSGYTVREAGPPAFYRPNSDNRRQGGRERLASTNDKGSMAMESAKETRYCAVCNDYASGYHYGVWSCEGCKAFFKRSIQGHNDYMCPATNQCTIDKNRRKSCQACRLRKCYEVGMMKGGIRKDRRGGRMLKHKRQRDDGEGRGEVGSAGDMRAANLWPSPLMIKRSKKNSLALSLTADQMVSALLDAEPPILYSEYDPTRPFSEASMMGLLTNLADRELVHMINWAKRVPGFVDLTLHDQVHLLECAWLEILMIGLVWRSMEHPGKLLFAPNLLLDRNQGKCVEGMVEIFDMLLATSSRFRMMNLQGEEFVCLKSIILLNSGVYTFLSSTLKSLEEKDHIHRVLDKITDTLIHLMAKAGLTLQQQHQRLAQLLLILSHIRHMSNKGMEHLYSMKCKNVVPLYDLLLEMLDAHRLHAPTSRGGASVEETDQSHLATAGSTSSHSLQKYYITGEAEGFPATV
The experiment in a line: Binding affinity to recombinant human GFP-fused ERalpha LBD (301 to 553 residues) expressed in Escherichia coli BL21(DE3) after 40 mins in presence of 17beta-estradiol by fluorescence polarization assay. Particulars: in the assay text read “ERalpha LBD” for “GFP-fused ERalpha LBD”. In general terms: Polarisation of emitted light reports the rotation of a fluorescent probe.

A short description of data set [2]: Drug uptake in human MCF7 cells assessed per million cells at 5 uM after 3 hrs by FACS analysis. The class given is ADME, cell-based. The conditions noted are these: mcf7, 3 h. The method in brief:
(§1)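 Adherent cells seeded overnight, then exposed to 5 μM FITC-labelled peptide or DMSO in FBS-free medium, 3 h, 37 °C. After PBS washes (three), about 10000 cells per sample analysed by flow cytometry; mean cellular fluorescence intensity calculated. More than two independent experiments, SEM.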
(Flow cytometry measures light scatter and fluorescence of single cells or particles in a stream.)

The target of data set [3] is T1, Estrogen receptor (Homo sapiens). The experiment in a line: Binding affinity to recombinant human GFP-fused ERalpha LBD (301 to 553 residues) expressed in Escherichia coli BL21(DE3) in presence of 17beta-estradiol by ITC. The method in brief:
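ITC at 25 °C. 2 μL injections of 50 μM peptide into 5 μM ERα LBD in 50 mM Tris pH 8.0, 150 mM NaCl, 1 mM TCEP, 0.1 mM 17β-estradiol. Binding isotherm fitted for affinity.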

For data set [4] the target is unchanged. The experiment in a line: Binding affinity to recombinant human GFP-fused ERalpha LBD (301 to 553 residues) expressed in Escherichia coli BL21(DE3) in presence of ERalpha inhibitor 4-hydroxytamoxifen by ITC. The method in brief: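 ITC at 25 °C. 50 μM peptide injected in 2 μL steps into 5 μM ERα LBD in 50 mM Tris pH 8.0, 150 mM NaCl, 1 mM TCEP containing 0.1 mM 4-hydroxytamoxifen instead of estradiol. Isotherm fitted.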

Data set [5] in a line: Drug uptake in human U2OS cells assessed per million cells at 5 uM after 3 hrs by FACS analysis. Type of data set: ADME, cell-based. The method in brief:
as §1

As for `CC[C@H](C)[C@@H]1NC(=O)C[C@H](NC(=O)[C@H](CCCNC(=N)N)NC(=O)CCNC(=O)[C@H](Cc2c[nH]c3ccccc23)NC(C)=O)C(=O)NCC(C(=O)N[C@@H](CCCNC(=N)N)C(=O)N[C@@H](CC(C)C)C(=O)N[C@@H](CC(C)C)C(=O)N[C@@H](CCC(N)=O)C(N)=O)NC(=O)C(CC(C)(C)C)NC1=O` (some centres undefined), the viability at 20 µM with MCF7 is 53.9%.

On to `CC[C@H](C)[C@@H]1NC(=O)C[C@H](NC(=O)[C@H](CCCNC(=N)N)NC(=O)CCNC(=O)[C@H](Cc2c[nH]c3ccccc23)NC(C)=O)C(=O)NCC(C(=O)N[C@@H](CCCNC(=N)N)C(=O)N[C@@H](CC(C)C)C(=O)N[C@@H](CC(C)C)C(=O)N[C@@H](CCC(N)=O)C(N)=O)NC(=O)[C@H](CC(C)C)NC1=O` (some centres undefined), for which the viability at 20 µM with MCF7 came to 64.5%.

For the compound `CC[C@H](C)[C@@H]1NC(=O)C[C@H](NC(=O)[C@H](CCCNC(=N)N)NC(=O)CCNC(=O)[C@H](Cc2c[nH]c3ccccc23)NC(C)=O)C(=O)NCC(C(=O)N[C@@H](CCCNC(=N)N)C(=O)N[C@@H](CC(C)C)C(=O)NC(CC(C)(C)C)C(=O)N[C@@H](CCC(N)=O)C(N)=O)NC(=O)[C@H](CC(C)C)NC1=O` (some centres undefined), the viability at 20 µM in the data set with MCF7 was determined as 43.1%.

`CC[C@H](C)[C@@H]1NC(=O)C[C@H](NC(=O)[C@H](CCCNC(=N)N)NC(=O)CCNC(=O)[C@H](Cc2c[nH]c3ccccc23)NC(C)=O)C(=O)NCC(C(=O)N[C@@H](CCCNC(=N)N)C(=O)NC(CC(C)(C)C)C(=O)N[C@@H](CC(C)C)C(=O)N[C@@H](CCC(N)=O)C(N)=O)NC(=O)[C@H](CC(C)C)NC1=O` (some centres undefined): the viability at 20 µM in the data set on MCF7 turned out to be 53.9%.

`CC[C@H](C)[C@@H]1NC(=O)C[C@H](NC(=O)[C@H](CCCNC(=N)N)NC(=O)CCNC(=S)Nc2ccc3c(c2)C(=O)OC32c3ccc(O)cc3Oc3cc(O)ccc32)C(=O)NCC(C(=O)N[C@@H](CCCNC(=N)N)C(=O)N[C@@H](CC(C)C)C(=O)N[C@@H](CC(C)C)C(=O)N[C@@H](CCC(N)=O)C(N)=O)NC(=O)C(CC(C)(C)C)NC1=O` (some centres undefined): the outcome in data set [1] was Active.

For the compound `CC[C@H](C)[C@@H]1NC(=O)C[C@H](NC(=O)[C@H](CCCNC(=N)N)NC(=O)CCNC(=S)Nc2ccc3c(c2)C(=O)OC32c3ccc(O)cc3Oc3cc(O)ccc32)C(=O)NCC(C(=O)N[C@@H](CCCNC(=N)N)C(=O)NC(CC(C)(C)C)C(=O)N[C@@H](CC(C)C)C(=O)N[C@@H](CCC(N)=O)C(N)=O)NC(=O)[C@H](CC(C)C)NC1=O` (some centres undefined), the Drug uptake result in data set [2] and in data set [5] was “Active” in each case. Further, the result in data set [1] and in data set [3] was Active. In addition, the outcome in data set [4] was inactive.

Consider `CC[C@H](C)[C@@H]1NC(=O)C[C@H](NC(=O)[C@H](CCCNC(=N)N)NC(=O)CCNC(=S)Nc2ccc3c(c2)C(=O)OC32c3ccc(O)cc3Oc3cc(O)ccc32)C(=O)NCC(C(=O)N[C@@H](CCCNC(=N)N)C(=O)N[C@@H](CC(C)C)C(=O)NC(CC(C)(C)C)C(=O)N[C@@H](CCC(N)=O)C(N)=O)NC(=O)[C@H](CC(C)C)NC1=O` (some centres undefined), for which the outcome in data set [1] was Active.

Consider `CC[C@H](C)[C@@H]1NC(=O)C(NC(=O)[C@H](CCCNC(=N)N)NC(=O)CCNC(=S)Nc2ccc3c(c2)C(=O)OC32c3ccc(O)cc3Oc3cc(O)ccc32)CNC(=O)C(CC(=O)N[C@@H](CCC(N)=O)C(=O)NC(CC(C)(C)C)C(=O)N[C@@H](CCCNC(=N)N)C(=O)NC(CC(C)(C)C)C(N)=O)NC(=O)C(CC(C)(C)C)NC1=O` (stereo partly drawn) ({FITC-βAla}-R[ξDap]I[ξtBuAla][ξD]([Gln-ξtBuAla-Arg-ξtBuAla-NH2]); lactam 2-C), for which the Drug uptake entry in data set [2] and in data set [5] was “Active” throughout. The outcome in data set [1] was inactive.
